The test system of one experiment is Candida albicans. In words: In vitro antifungal activity against Candida albicans. It is filed as functional. The procedure, abridged:
(§1)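 Clinical isolates kept on Sabouraud's dextrose agar at 28 °C. Inocula at 1 × 10^5 CFU/mL: C. albicans yeast cells grown 48 h in Sabouraud's dextrose broth; A. fumigatus and T. asteroides conidia grown 14 days in that broth with 0.1% Tween 80. Microtiter twofold dilution in Sabouraud's dextrose broth, 100 to […] µg/mL, methanol ≤2%. Sealed, 37 °C, 48 h. MIC is the lowest concentration without visible growth.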

In another experiment the test system is Aspergillus fumigatus. In words: In vitro antifungal activity against Aspergillus fumigatus. It is filed as functional. The procedure, abridged:
as §1

In another experiment the test system is Trichophyton benhamiae. In words: In vitro antifungal activity against Trichophyton asteroides. It is filed as functional, tricophyton asteroides. The procedure, abridged:
as §1

≈ marks a conversion by molar mass, not a printed value.

Here are results for two molecules from ChEMBL document CHEMBL1121767, “Synthesis and in vitro antimicrobial property of o-carborane derivatives” (1981).

A word on the MIC: it is the smallest concentration in the dilution series that meets the test's criterion for growth inhibition. As for `C[C@@H]1[C@H](O)[C@@H](C)/C=C/C=C/C=C/C=C/C=C/C=C/C=C/[C@H](O[C@@H]2O[C@H](C)[C@@H](O)[C@H](N)[C@@H]2O)C[C@@H]2O[C@](O)(C[C@@H](O)C[C@@H](O)[C@H](O)CC[C@@H](O)C[C@@H](O)CC(=O)O[C@H]1C)C[C@H](O)[C@H]2C(=O)O` [AMPHOTERICIN B], the minimum inhibitory concentration (MIC) against Candida albicans was determined as 1.6 µg/mL (≈ 1.73 µM); against Aspergillus fumigatus, 3.1 µg/mL (≈ 3.35 µM); in the experiment with Trichophyton benhamiae, 3.1 µg/mL (≈ 3.35 µM).

For `Clc1ccccc1C(c1ccccc1)(c1ccccc1)n1ccnc1` [CLOTRIMAZOLE], the MIC against Candida albicans was 3.1 µg/mL (≈ 8.99 µM); against Aspergillus fumigatus, 3.1 µg/mL (≈ 8.99 µM); against Trichophyton benhamiae it was < 0.1 µg/mL.
